Screens (PubChem)
An excerpt weighted towards active compounds, which were near 3.1% of everything screened.
SENP7 inh = inhibitors of human SENP7 protease. Q9BQF6. recombinant SENP7, Z-RLRGG-aminoluciferin luminescence, 40 min. inhibition, % at 5 µM. 330,000 tested, 1.5% active;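 active = inhibition above about 50% at the single test dose, limit read from the data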;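 also: plate controls were DMSO with enzyme for no effect and no enzyme buffer wells for full effect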
SENP8 block-1 = inhibitors of human SENP8 protease; inhibition, % at 10 µM; 330,000 tested, 1.2% active; purified SENP8, Z-RLRGG-aminoluciferin cleavage, luminescence; Q96LD8; in the data active = inhibition above about 50%
Target sequence (Q96LD8 whole entry, looked up): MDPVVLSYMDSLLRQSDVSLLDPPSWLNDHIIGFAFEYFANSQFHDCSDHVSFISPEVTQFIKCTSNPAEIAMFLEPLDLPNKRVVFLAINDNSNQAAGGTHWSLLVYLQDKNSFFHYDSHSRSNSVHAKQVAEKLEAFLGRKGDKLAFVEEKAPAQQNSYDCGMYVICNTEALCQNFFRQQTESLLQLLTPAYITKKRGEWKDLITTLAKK
UBC13 inh = inhibitors of human UBC13 polyubiquitin chain formation; P61088; 330,000 tested, 0.47% active; TR-FRET; AID 485273; inhibition, % at 20 µM; in the data active = inhibition above about 45%, passing the limit was not always enough
Target sequence (P61088 whole entry, looked up): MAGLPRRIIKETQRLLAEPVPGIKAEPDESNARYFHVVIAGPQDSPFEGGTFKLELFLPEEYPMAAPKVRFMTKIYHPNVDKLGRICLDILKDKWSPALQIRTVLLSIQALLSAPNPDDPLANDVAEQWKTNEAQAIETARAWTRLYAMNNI
Apaf-1 inh = inhibitors of human Apaf-1 apoptosome; O14727; AID 489030; inhibition, % at 20 µM; 330,000 tested, 0.71% active; reconstituted apoptosome caspase-3 activity, DEVD-Rh110 fluorescence; active = inhibition of at least 40% at 20 µM;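 also: plate controls were DMSO wells for no effect and DEVD-CHO caspase inhibitor wells for full effect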
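Material: cell-free apoptosome with Apaf-1, procaspase-3 and caspase-9; Buffer or medium: Hepes pH 7.5 with detergent and BSA; Reagent: cytochrome c trigger plus (Z-DEVD)2-Rh110 caspase-3 substrate; Times: compound with Apaf-1, dATP, procaspase-3 30 min, then 50 min reaction, room temperature; Technique: Rh110 fluorescence intensity.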
SENP8 block-2 = inhibitors of human SENP8 protease; Q96LD8; inhibition, % at 20 µM; 360,000 tested, 0.64% active; recombinant SENP8, Nedd8 substrate fluorescence; in the data active = inhibition mostly above about 40%, no sharp cut-off; inactive = mostly below about 27%
SENP6 block = inhibitors of human SENP6 protease | Q9GZR1 | Recombinant SENP6 catalytic domain, aminoluciferin luminescence | inhibition, % at 10 µM | 330,000 tested, 1.8% active | AID 2599;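 active = inhibition above about 50% at the single tested dose, limit read from the data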;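 also: plate controls were DMSO wells with enzyme for no effect and DMSO wells lacking enzyme for full effect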
SENP8 conf = confirmation of human SENP8 protease inhibitors. Recombinant SENP8, Z-RLRGG-aminoluciferin luminescence, 60 min. 6,200 tested, 40% active. AID 488912. shares compounds with SENP7 inh. inhibition, % at 12.5 µM;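 active = mean inhibition across replicates above about 50%, limit read from the data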
SENP6 conf = human SENP6 inhibition, confirmed; shares compounds with SENP7 inh; recombinant SENP6, Z-RLRGG-aminoluciferin luminescence; inhibition, % at 12.5 µM; 6,200 tested, 58% active
SENP7 confirm = confirmation of human SENP7 protease inhibitors; shares compounds with SENP7 inh; recombinant SENP7, Z-RLRGG-aminoluciferin luminescence, 40 min; inhibition, % at 12.5 µM; 6,200 tested, 69% active; AID 488917
Casp3 SENP sel = selectivity test for SENP inhibitors: human caspase-3 inhibition | shares compounds with SENP7 inh | purified caspase-3, Z-DEVD-aminoluciferin luminescence, 60 min | inhibition, % at 12.5 µM | 6,200 tested, 60% active | AID 488918;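 active = mean inhibition above about 50%, limit read from the data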;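 also: plate controls were enzyme with DMSO for no effect and wells without caspase-3 for full effect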
Target sequence (P42574 28-227 limits assumed): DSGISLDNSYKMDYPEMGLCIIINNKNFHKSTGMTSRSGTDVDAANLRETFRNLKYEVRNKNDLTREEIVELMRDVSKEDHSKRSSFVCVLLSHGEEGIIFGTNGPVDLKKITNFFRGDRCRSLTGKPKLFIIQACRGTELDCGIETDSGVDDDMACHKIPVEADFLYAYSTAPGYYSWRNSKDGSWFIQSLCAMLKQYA
SENP luc ctr = counter-screen for SENP inhibitors: luminescence interference | shares compounds with SENP7 inh | Pre-incubated SENP8/Z-RLRGG-aminoluciferin, luciferase luminescence interference | inhibition, % at 12.5 µM | 6,200 tested, 39% active | AID 488919;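 active = mean inhibition above about 50% when retested at one dose, limit read from the data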;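 also: plate controls were DMSO wells with completed reaction for no effect and substrate without enzyme for full effect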
The depositor's hits bear a star; . = no result given.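 The calls were made as follows, unless noted: active = mean inhibition above about 50% in the one-dose retest (limit read from the data); inactive = the rest.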

SMILES	SENP7 inh	SENP8 block-1	UBC13 inh	Apaf-1 inh	SENP8 block-2	SENP6 block	SENP8 conf	SENP6 conf	SENP7 confirm	Casp3 SENP sel	SENP luc ctr
Cc1ccc(-c2cc3c(nn2)-c2ccccc2C3=O)cc1	99.0*	95.9*	-19.7	26.8	48.9*	96.1*	85.4*	95.4*	99.4*	89.1*	7.5
Cc1cc(OC(=O)Nc2ccccc2)ccc1Cl	.	.	.	.	11.7	.	.	.	.	.	.
COc1cccc(OCCNc2cc(Cl)ccc2[N+](=O)[O-])c1	0.6	-2.5	-2.4	-8.1	23.6	0.9	.	.	.	.	.
Cc1cc2nc(-c3cccc(Cl)c3)c(Cc3ccsc3)n2c(C)c1Br	.	.	.	.	1.2	.	.	.	.	.	.
CC1=NN(C(N)=S)C(=O)C1N=Nc1c(Br)cc(Br)cc1Br (stereo not drawn)	0.4	73.8*	-15.2	-22.8	17.7	85.1*	1.0	82.2*	89.7*	51.1*	58.1*
Cc1ncoc1C(=O)Nc1nccs1	-2.9	-8.5	9.6	-11.8	20.6	-4.2	.	.	.	.	.
O=C(/C=C/c1cccs1)Nc1sc2c(c1C(=O)O)CCCC2	8.1	55.4*	-1.4	15.9	20.4	73.7*	27.2	65.8*	80.6*	58.1*	70.8*
COc1cc2c(cc1OC)C(=O)C(Br)CC2 (stereo not drawn)	.	.	.	.	-369.0	.	.	.	.	.	.
Cc1nc2cc(NC(=O)Nc3ccccc3Cl)ccc2n1C	97.3*	93.4*	3.7	-2.5	6.4	88.4*	85.7*	92.4*	99.3*	94.3*	90.8*
Nc1nc(Nc2ccccc2F)sc1C(=O)c1ccccc1	34.9	59.4*	-0.8	18.8	-20.6	71.6*	74.5*	69.4*	86.2*	44.3	75.6*
O=C(/C=C/Nc1ccccc1C(=O)O)c1cccs1	21.4	82.4*	7.8	-2.9	-50.7	91.6*	4.2	95.5*	101.7*	97.6*	93.1*
Cn1c(Oc2cccnc2CN2CCCC2)nc2cc(-c3cccc(C(F)(F)F)c3)sc2c1=O	.	.	.	.	-32.5	.	.	.	.	.	.
Cc1cc(C=C2C(=O)c3ccccc3C2=O)c(C)n1-c1cccc(C(=O)O)c1	51.5*	89.9*	-31.0	2.2	-8.7	91.3*	97.4*	97.6*	101.2*	95.1*	92.0*
O[C@H]1C[C@H](c2ccccc2)N(CC2CCCCC2)C[C@@H]1n1cc(C2CC2)nn1	.	.	.	.	8.2	.	.	.	.	.	.
COc1ccc(-n2nc3ccccc3n2)cc1	-4.5	-21.6	-5.2	15.9	3.9	-55.8	.	.	.	.	.
Cc1ccc(NC(=O)c2noc3c2CCCCC3)cc1C	62.5*	8.8	-12.6	12.3	11.3	43.9	13.9	13.4	27.1	17.8	9.3
O=c1cc(-c2ccccc2)[nH]n1-c1nc2ccccc2[nH]1	10.9	24.5	-31.2	21.9	-264.3	64.5*	35.0	52.5*	85.2*	78.4*	48.7
Clc1ccccc1Nc1nc(-c2cccnc2)cs1	82.8*	73.6*	-4.3	-4.9	19.8	87.9*	88.9*	85.5*	96.7*	66.0*	53.0*
NC(=O)c1c(N)[nH]c(C(=O)c2ccccc2)c1-c1ccccc1Br	.	.	.	.	-3.3	.	.	.	.	.	.
CCSc1cc(N2CCCC2)nc(-c2ccc(Cl)cc2)n1	8.6	9.2	-0.1	1.6	-52.9	7.8	.	.	.	.	.
CO[C@@H]1CN(C)C(=O)c2cc(NC(=O)NC3CCCCC3)ccc2OC[C@@H](C)N(CCc2ccccc2)C[C@@H]1C	.	.	.	.	27.7	.	.	.	.	.	.
O=C(Nc1sc2c(c1C(=O)O)CCCC2)c1cccs1	55.7*	84.7*	-10.3	-5.1	-42.0	92.9*	3.4	89.6*	97.6*	85.8*	89.7*
Cc1cc(/C=C2/C(=O)NN(c3ccccc3)C2=O)c(C)n1-c1cccc(O)c1	64.7*	66.4*	-26.9	-1.6	29.2	80.2*	67.5*	73.1*	92.6*	67.2*	10.6
CCOc1ccc(NC(=O)c2ccccc2CO)cc1	1.4	-15.7	-2.2	1.9	16.5	12.7	.	.	.	.	.
Cc1oc(/N=C/c2ccc(O)cc2O)c(C#N)c1C	-9.3	32.0	-32.1	2.5	-12.5	57.4*	81.3*	82.3*	93.9*	55.5*	26.8
SMILES	SENP7 inh	SENP8 block-1	UBC13 inh	Apaf-1 inh	SENP8 block-2	SENP6 block	SENP8 conf	SENP6 conf	SENP7 confirm	Casp3 SENP sel	SENP luc ctr
CC(C)(C)/C(O)=C/c1nc2ccccc2[nH]c1=O	-4.4	3.9	8.9	1.1	-14.5	-7.3	.	.	.	.	.
Cc1ccc2oc(-c3cccc(NC(=O)Cn4cnc5c(=O)n(C)c(=O)n(C)c54)c3)nc2c1	30.5	19.4	5.3	6.1	.	36.4	.	.	.	.	.
CCOc1ccccc1N=NC1C(=O)N(C(N)=S)N=C1C (stereo not drawn)	8.1	11.1	-88.3	8.5	32.6	14.8	.	.	.	.	.
COc1ccc(C2=Nc3ccccc3N(C(=O)c3ccc(C)cc3)C2C(=O)Nc2c(C)cccc2C)cc1 (stereo not drawn)	.	.	.	.	-90.3	.	.	.	.	.	.
CC(=O)Nc1cc(-c2ccccc2)cn2c(-c3cccc(C(C)=O)c3)cnc12	.	.	.	.	-89.1	.	.	.	.	.	.
O=C(N/N=C\c1ccc([N+](=O)[O-])s1)c1cncc(Br)c1	15.0	8.8	-36.9	-1.3	36.9	69.7*	-0.5	18.7	-7.0	3.7	3.5
CCc1ccc2nc3sc(C(=O)O)cc3cc2c1	3.6	37.2	-6.2	10.1	-32.6	50.2*	57.7*	52.9*	81.6*	75.8*	67.2*
COc1ccc(OCC(=O)Nc2cccc(-c3nc4ccccc4[nH]3)c2)cc1	75.5*	61.4*	1.5	-10.0	-20.5	74.4*	76.7*	75.7*	92.4*	58.1*	78.8*
C=CCCC(=O)N1C[C@@H](CO)[C@@H](NC)C[C@H]1c1ccccc1Br	.	.	.	.	19.5	.	.	.	.	.	.
Cc1ccnc(Nc2nc(-c3ccc(F)cc3)cs2)c1	39.3	20.0	-10.3	26.1	-2.3	62.6*	16.6	44.2	75.7*	18.5	10.7
CCCCNC(=O)C1(C)CCCCN1C(=O)c1cc2ccccc2s1 (stereo not drawn)	.	.	.	.	17.1	.	.	.	.	.	.
COC(=O)[C@]12CCCCC=C1N(Cc1cccc3ccccc13)C(=O)[C@H](CC(=O)N1CCN(C(=O)C3CC3)CC1)C2	.	.	.	.	22.2	.	.	.	.	.	.
N/C(=N\OC(=O)c1cccc(Br)c1)c1ccccc1	86.0*	67.3*	-1.1	5.7	14.3	71.6*	67.1*	73.2*	97.2*	81.7*	26.1
